Assay results published in publication PMC11684312 (Nature chemistry, 2024).

Assays:
C349A LIMK1-NanoLuc = C349A LIMK1-NanoLuc (Homo sapiens, UniProt P53667, C349A); assay: LIMK1 NanoBRET target engagement assay, C349A; type: cell-based; conditions: HEK293T cells, C349A-LIMK1 mutant, 3 h
Summary of the method: (§1)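 HEK293T cells in Opti-MEM without phenol red with 1% FBS (2x10^5 cells/mL) were transfected with WT or C349A LIMK1-NanoLuc plasmid (1 μg/mL) plus carrier DNA (9 μg/mL) for 20 h at 37 °C/5% CO2. K-10 tracer and test compound (diluted from 1000x DMSO stocks) were added for 3 h at 37 °C. Donor 450 nm and acceptor 610 nm were read after substrate/inhibitor (2 min, RT). Untransfected background was subtracted, mBU calculated, then normalized to DMSO. Triplicate wells.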

WT LIMK1-NanoLuc = WT LIMK1-NanoLuc (Homo sapiens, UniProt P53667); assay: LIMK1 NanoBRET target engagement assay, WT; type: cell-based; conditions: HEK293T cells, 0.5 μM K-10 tracer, 3 h
Sequence of WT LIMK1-NanoLuc (P53667 whole entry): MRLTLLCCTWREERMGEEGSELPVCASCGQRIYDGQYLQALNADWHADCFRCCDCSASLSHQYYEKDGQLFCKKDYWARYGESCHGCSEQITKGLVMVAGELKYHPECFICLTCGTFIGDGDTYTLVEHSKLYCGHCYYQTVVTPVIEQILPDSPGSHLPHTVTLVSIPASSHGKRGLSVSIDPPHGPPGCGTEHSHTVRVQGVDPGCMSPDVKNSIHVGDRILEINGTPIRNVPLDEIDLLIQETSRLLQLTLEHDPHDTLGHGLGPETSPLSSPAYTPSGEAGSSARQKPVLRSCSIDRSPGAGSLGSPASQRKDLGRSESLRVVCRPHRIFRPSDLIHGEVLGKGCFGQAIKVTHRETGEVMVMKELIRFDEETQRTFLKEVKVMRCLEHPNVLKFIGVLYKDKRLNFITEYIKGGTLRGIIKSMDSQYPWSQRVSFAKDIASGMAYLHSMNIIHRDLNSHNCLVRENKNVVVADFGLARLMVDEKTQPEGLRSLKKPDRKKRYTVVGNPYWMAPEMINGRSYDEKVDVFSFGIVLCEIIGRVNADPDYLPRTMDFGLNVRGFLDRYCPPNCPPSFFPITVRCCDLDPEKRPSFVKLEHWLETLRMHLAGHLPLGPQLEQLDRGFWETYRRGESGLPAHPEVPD
Summary of the method: as §1

Sequence of C349A LIMK1-NanoLuc (P53667 whole entry C349A): as the sequence (P53667 whole entry) above, with C349A counted along it

BRET signal (NanoBRET K-10 tracer) (C349A LIMK1-NanoLuc): decreased NanoBRET signals | BRET signal (NanoBRET K-10 tracer) (WT LIMK1-NanoLuc): decreased NanoBRET signals
Compound: COc1ccc(N(C(=O)Nc2c(C)cccc2C)c2cc(Nc3ccc(N4CCN(C)CC4)cc3)ncn2)c(OC)c1 [HG-9-91-01]
